Experimental findings from ChEMBL document CHEMBL3576870, “Monanchosterols A and B, bioactive bicyclo[4.3.1]steroids from a Korean sponge Monanchora sp” (J Nat Prod, 2015) are described below.

Active and inactive are the calls of the source. The calls are words filed in the database; no cut-off is given here.

The subject of data set [1] is RAW264.7. Kind of data set: Cytotoxicity against mouse RAW264.7 cells. The data set is classed as cell-based. The following applies: for Activity: mouse, raw264.7.
Data set [2] concerns RAW264.7. Nature of the data set: Antiinflammatory activity in mouse RAW264.7 cells assessed as inhibition of LPS-stimulated TNF-alpha mRNA expression at 0.1 to 100 uM after 24 hrs by RT-qPCR analysis. The data set is classed as functional, cell-based. The gist of the method:
(§1)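 RAW 264.7 cells grown in DMEM with 10% heat-inactivated FBS and 1% penicillin-streptomycin at 37 °C, 5% CO2. Plated at 3 × 10^5 cells/mL in six-well plates, left 24 h. Then given 0.1 μg/mL LPS with or without test compound (0.1–100 μM) for 24 h. mRNA quantified by RT-qPCR after RNA extraction, normalized to 18s mRNA and expressed as ratio to DMSO. SB203580 (10 μM) served as reference. Mean ± SD of three independent experiments.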

The subject of data set [3] is RAW264.7. Nature of the data set: Antiinflammatory activity in mouse RAW264.7 cells assessed as inhibition of LPS-stimulated COX-2 mRNA expression at 0.1 to 100 uM after 24 hrs by RT-qPCR analysis. In kind it is functional, cell-based. The gist of the method: as §1
Data set [4] relates to RAW264.7. Kind of data set: Antiinflammatory activity in mouse RAW264.7 cells assessed as inhibition of LPS-stimulated IL-6 mRNA expression after 24 hrs by RT-qPCR analysis. In kind it is functional, cell-based. As to conditions: for IC50: RAW264.7, 24 h. The method in brief: as §1
(Quantitative PCR measures a nucleic acid by following its amplification.)

Data set [5] concerns RAW264.7. Nature of the data set: Antiinflammatory activity in mouse RAW264.7 cells assessed as inhibition of LPS-stimulated IL-6 mRNA expression at 10 uM after 24 hrs by RT-qPCR analysis relative to control. The data set is classed as functional. The following applies: RAW264.7, 24 h. The method in brief: as §1

What is called IC50 is the concentration that inhibits the measured activity by half. In turn, `CC(C)=CCC[C@@H](C)[C@H]1CC[C@H]2C3=C[C@@H](O)[C@H]4C(=O)[C@](C)(CC[C@@H]4O)[C@H]3CC[C@]12C` returned an IC50 in data set [1] (Mus musculus, RAW264.7) of 65 µM.
Broadly, the inhibition is the drop in the measured response relative to a control, in per cent. As for `CC(=O)O[C@H]1CC[C@@]2(C)C(=O)[C@@H]1[C@H](O)C=C1[C@@H]3CC[C@H]([C@H](C)CCC=C(C)C)[C@@]3(C)CC[C@@H]12`, the inhibition result in data set [2] is “inactive”. Moreover, the inhibition result in data set [3] is “inactive”. Also, in data set [4], the inhibition entry was “Dose-dependent effect” and the IC50 amounted to 5 µM. The inhibition at 10 µM in data set [5] worked out at 69%. For the same molecule, in data set [1], the Activity entry is given as “Non-toxic”.
With `C=C(CC[C@@H](C)[C@H]1[C@H](O)C[C@H]2[C@@H]3CC=C4C[C@@H](O)CC[C@]4(C)[C@H]3CC[C@]12C)C(C)C`, in data set [2], the inhibition entry is “inactive”. In addition, the inhibition result in data set [3] was “inactive”. Moreover, in data set [4], the inhibition result is “Dose-dependent effect” and the IC50 was 5.2 µM. Further, the inhibition at 10 µM in data set [5] amounted to 67%. In addition, the Activity entry in data set [1] is reported as “Non-toxic”.
For `C[S+]([O-])c1ccc(-c2nc(-c3ccc(F)cc3)c(-c3ccncc3)[nH]2)cc1` (centres undefined) [SB-203580], the inhibition at 10 µM in data set [5] was 53%.
